Assay results published in ChEMBL document CHEMBL1124110, “Synthesis and pharmacological evaluation of 5,6-exo-epoxy-7-oxabicyclo[2.2.1]heptane derivatives” (J Med Chem, 1988).

Legend:
Format in all cases: functional
Homo sapiens = species on record: Homo sapiens; test: Inhibition of platelet aggregation induced by arachidonic acid(AA) in human platelet-rich plasma; conditions: read-out: I50
Summary of the method: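 Human platelet-rich plasma; aggregation triggered by arachidonic acid. Potency is expressed as the I50 (concentration giving 50% inhibition), reported as mean ± SEM or as mean ± range when n = 2.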

Cavia porcellus [1] = test: Percent inhibition of increase in pulmonary resistance was measured on arachidonic acid induced bronchoconstriction in the anesthetized guinea pig after 30 min
Summary of the method: (§1)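 Anesthetized guinea pigs received the test agent at 1 mg/kg iv. Arachidonic acid (0.5 mg/kg iv) injections were given as challenge. Rises in pulmonary resistance were recorded, and percent inhibition was scored at 3, 10 and 30 min. Values are mean ± SEM, n = 3–5 animals.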

Cavia porcellus [2] = test: Percent inhibition of increase in pulmonary resistance was measured on arachidonic acid induced bronchoconstriction in the anesthetized guinea pig after 3 min; summary of the method: as §1
Cavia porcellus [3] = test: Percent inhibition of increase in pulmonary resistance was measured on arachidonic acid induced bronchoconstriction in the anesthetized guinea pig after 10 min; summary of the method: as §1

Row | Structure (SMILES) | IC50 (Homo sapiens) | Inhibition (Cavia porcellus [1]) | Inhibition (Cavia porcellus [2]) | Inhibition (Cavia porcellus [3])
1 | CCCCC[C@H](O)/C=C/C1C(C/C=C\CCCC(=O)O)C2OC1C1OC21 (some centres not stated) | 15.3 µM | – | – | –
2 | O=C(O)CCC/C=C\CC1C(/C=C/[C@@H](O)C2CCCCC2)C2OC1C1OC21 (some centres not stated) | 5.2 µM | – | – | –
3 | CC1([C@H](O)/C=C/C2C(C/C=C\CCCC(=O)O)C3OC2C2OC32)CCCCC1 (some centres not stated) | 0.53 µM | 22% | 85% | 67%
4 | O=C(O)CCC/C=C\C[C@@H]1[C@H](CNNC(=O)Nc2ccccc2)[C@H]2CC[C@H]1O2 | 0.02 µM | 96% | 97% | 98%
5 | O=C(O)CCC/C=C\CC1C(/C=C/[C@@H](O)CCc2ccccc2)C2OC1C1OC21 (some centres not stated) | 1.6 µM | – | – | –
6 | CCCCC(C)(C)[C@H](O)/C=C/C1C(C/C=C\CCCC(=O)O)C2OC1C1OC21 (some centres not stated) | 2.2 µM | – | – | –
7 | O=C(O)CCC/C=C\CC1C(/C=C/[C@H](O)C2CCCCC2)C2OC1C1OC21 (some centres not stated) | 17 µM | – | – | –
8 | O=C(O)CCC/C=C\CC1C(/C=C/[C@@H](O)CCc2ccc(O)cc2)C2OC1C1OC21 (some centres not stated) | 0.27 µM | 46% | 90% | 83%
9 | COc1ccc2c(c1)c(CC(=O)O)c(C)n2C(=O)c1ccc(Cl)cc1 [INDOMETHACIN] | 6 µM | – | – | –
10 | O=C(O)COc1ccc(CCNS(=O)(=O)c2ccccc2)cc1 [SULOTROBAN] | 38.5 µM | 40% | 89% | 82%
